bCat nuc transl – beta-catenin nuclear translocation modulation | HeLa beta-catenin nuclear translocation, immunofluorescence imaging | 0.3% of 190,000 active | nuclear translocation activity, % at 5 µM | AID 1665;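 active = nuclear translocation activity above 50% at 5 µM, with a well cell count of 50 or more; inconclusive = wells under 50 cells across six images, flagged as toxic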;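 also: per-cell ratio of nuclear to cytoplasmic median beta-catenin stain intensity; plate controls were DMSO negative control for no effect and GSK-3 inhibitor IX positive control for full effect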
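System: HeLa cells, endogenous beta-catenin; compound dosing: 5 µM primary single dose, 0.1% DMSO, 0.02–20 µM confirmation series; incubation: 24 h compound exposure at 37°C, 5% CO2; signal: beta-catenin immunofluorescence imaging with DAPI; evaluation: % activation, nuclear-to-cytoplasmic median beta-catenin signal ratio per cell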
MT stabilizer – microtubule stabilization, imaging screen | HeLa tubulin immunostaining HCS, 24 h; share of cells brighter than vehicle mean+2SD | % tubulin-high responders, % at 10 µM | 0.83% of 200,000 active | AID 2205;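 active = plate Z-score above 3 for both tubulin-high and condensed-nucleus cell shares, with cell loss under 80%, at 10 µM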;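 also: anti alpha tubulin signal scored within the nucleus-defined area of each cell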
ROMK mod – modulators of human ROMK potassium channel. 2% of 130,000 active. P48048. Tet-inducible ROMK, thallium flux fluorescence; actives lie on both sides. B-score at 10 µM. AID 1918;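 active = signal ratio slope over the read window, or its plate-corrected B-score, at least 3 SD from the plate mean, either direction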;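 also: B-score of the F/F0 ratio slope over 7 to 12 s after thallium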
Target sequence (P48048 whole entry, looked up): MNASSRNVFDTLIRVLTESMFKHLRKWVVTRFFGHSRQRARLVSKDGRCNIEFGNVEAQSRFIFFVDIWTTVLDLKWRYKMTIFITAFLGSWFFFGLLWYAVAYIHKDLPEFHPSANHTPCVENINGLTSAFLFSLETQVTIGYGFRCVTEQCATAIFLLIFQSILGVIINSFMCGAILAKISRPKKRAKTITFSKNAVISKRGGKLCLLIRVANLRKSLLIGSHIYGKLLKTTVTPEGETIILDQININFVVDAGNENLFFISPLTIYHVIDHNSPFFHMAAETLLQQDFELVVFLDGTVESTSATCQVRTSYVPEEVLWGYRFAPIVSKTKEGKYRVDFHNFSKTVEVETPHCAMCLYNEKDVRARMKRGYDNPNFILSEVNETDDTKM
ROMK hit retest – human ROMK channel modulation, retest confirmation; shares compounds with ROMK mod; ROMK thallium flux, fluorescence ratio; active compounds read low; normalized thallium flux (F/F0 slope) at 10 µM; 54% of 3,000 active; AID 1917;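 active = Flux at 10 µM at least 3 SD below or above vehicle control mean in one or both replicates; inconclusive = no clear call, values can overlap the other calls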
Numbers without * were called inactive; ? = inconclusive; . = no result shown. Rows were chosen to be rich in hits. Some 1.9% of all compounds tested hit in one or more screens of this group.

SMILES	bCat nuc transl	MT stabilizer	ROMK mod	ROMK hit retest
Cc1ccc(C(=O)OCC(=O)Nc2c(Cl)cc(S(N)(=O)=O)cc2Cl)o1	-4	.	.	.
Cc1onc(-c2ccccc2Cl)c1C(=O)Nc1sc2c(c1C#N)CCC2	0	7	1.6	.
CCc1nnc(NC(=O)CSc2nc(C)c3c(c2C#N)CCCC3)s1	4	26*	0.69	.
Cc1ccc(N=C2NC(=O)/C(=C\c3ccco3)S2)cc1	.	1	0.5	.
CCCCNS(=O)(=O)c1ccc(NS(=O)(=O)c2c(C)cc(C)cc2C)cc1	.	2	-0.61	.
Cc1cccc(-n2cc(CNCCN3CCOC3=O)c(-c3cccc(F)c3)n2)c1	0	3	0.17	.
Cc1cc(C)n(-c2ncnc3ccccc23)n1	0	2	0.75	.
CN(/N=C/c1ccc(O)cc1O)c1ncc(C(F)(F)F)cc1Cl	1	.	.	.
COc1ccc(C(=O)Nc2nc3c(s2)Cc2cc(OC)ccc2-3)cc1	0	3	.	.
CCN(CC)C(=O)C(Sc1ccccc1)c1ccccc1 (configuration not stated)	0	2	1.2	.
O=C(Cc1cccs1)N(CC1CCCO1)C1(C(=O)NC2CCCC2)CCCCC1 (configuration not stated)	.	6	-1.8*	?
COc1ccc(CNC(=O)/C=C/c2ccccc2[N+](=O)[O-])cc1	6	2	0.91	.
CC1=CC2=NC(=O)/C(=C\c3cccn3CCOc3cc(C)ccc3C)C(=N)N2O1	2	14	0.67	.
Cc1sc2nc(SCC(=O)c3cc(C)n(CC4CCCO4)c3C)n(C(C)C)c(=O)c2c1C (configuration not stated)	-3	6	.	.
CCc1ccc(NC(=O)c2ccc3c(c2)C(=O)N(CCOC)C3Nc2ccc(CC)cc2)cc1 (configuration not stated)	-1	7	0.023	.
O=C(NCC1CCN(S(=O)(=O)c2ccccc2)CC1)Nc1ccc(F)cc1F	-2	.	.	.
COc1cc(C(=O)N2CCN(Cc3ccccc3C(F)(F)F)CC2)cc(OC)c1OC	-1	4	-2.6*	0.077
Cc1ccc(SCc2cc(=O)[nH]c(/N=C(\N)Nc3cccc4ccccc34)n2)cc1	0	3	.	.
CN(c1ccccc1C(=O)O)S(C)(=O)=O	-4	4	.	.
CCOC(=O)COc1cccc2c(=O)n(CC(=O)NCc3ccccc3)ccc12	56*	.	4.7*	0.088
CNC(=O)NC(=O)COC(=O)c1ccc(-n2c(C)ccc2C)cc1	0	5	.	.
O=C(/C=C/c1ccc([N+](=O)[O-])cc1)NCCSc1ccccc1	0	3	.	?
N#C/C(=C\C=C\c1ccccc1)c1nc(-c2ccc(Cl)cc2)cs1	-3	.	.	.
O=c1[nH]c(=O)n(Cc2ccco2)c2c1C(C(F)(F)F)(C(F)(F)F)N=C(CCC1CCCCC1)N2	0	3	.	.
CN(C)/C=C(\C#N)C(=O)N/N=C(\CC(=O)C(F)(F)F)c1ccco1	0	4	-0.011	.
SMILES	bCat nuc transl	MT stabilizer	ROMK mod	ROMK hit retest
O=C(NCCc1ccc(Cl)cc1)C1CCC(CNc2c(N3CCCCC3)c(=O)c2=O)CC1 (configuration not stated)	3	3	-1.1	.
Clc1ccc(OCCCNCc2ccccc2)c(Br)c1	-2	3	-3*	0.064*
COc1cccc(-c2csc(N3CCN(C(=O)C4CCCCC4)CC3)n2)c1	0	3	.	?
COC(=O)c1ccc(NC(=O)C2CC(=O)OC2c2ccccc2)cc1 (configuration not stated)	1	.	.	0.072
CCc1cc2cc3c(cc2nc1SCC(=O)Nc1cc(C)on1)OCO3	-4	7	.	0.073
Cc1ccccc1OCCc1c(C)[nH]c(=S)[nH]c1=O	-1	7	1.7*	0.085
Cc1ccc(Cn2c(=N)n(CC(O)COc3ccccc3)c3ccccc32)cc1 (configuration not stated)	.	2	-4.1*	0.049*
O=C(O)c1ccc(N2C(=O)CC(N3C(=O)/C(=C/c4ccc(Cl)cc4)SC3=S)C2=O)cc1 (configuration not stated)	-4	.	.	.
COC(=O)c1ccsc1NC(=O)CN1C(=O)CCC1=O	-1	.	.	.
Cc1ccc2c(c1)nnn2C1CCN(S(=O)(=O)c2ccc(C(=O)N(C)C)cc2)CC1	0	1	.	.
CCCCN(CC)C(=O)CSc1nc2c(sc(=S)n2-c2ccc(OCC)cc2)c(=O)[nH]1	-1	5	2.8*	?
COC(=O)Cc1c(O)ccn(CCc2ccccc2)c1=O	0	2	0.41	.
O=C(CSc1c2c(nc3cc(Cl)ccc13)CCCC2)NCCCN1CCOCC1	-1	4	-1.8*	0.081
CC(/C=N/NC(=O)c1cc(-c2cccnc2)nc2c1c(C)nn2-c1ccccc1)=C\c1ccccc1	-2	5	.	?
CCOc1ccc(S(=O)(=O)NN2Cc3ccccc3C2=N)cc1	-3	3	-1	.
c1cncc(-c2nnc3sc(-c4ccco4)nn23)c1	.	2	0.15	.
O=C(N/N=C/c1cccs1)[C@H]1C[C@@H]1c1ccccc1	-2	4	-0.014	.
C=CCn1c(=O)/c(=C/c2ccc(O)cc2)s/c1=C(/C#N)c1nnc2n1CCCCC2	.	5	-1.1*	0.053*
O=C(O)c1cccc(CN2C(=O)S/C(=C/c3cccc([N+](=O)[O-])c3)C2=O)c1	1	.	-12*	0.03*
Cc1ccc(NC(=O)c2cccs2)cc1S(=O)(=O)Nc1cccc(Cl)c1	-2	3	.	.
CC(C)(C)C(=O)Nc1cccc2[nH]ncc12	0	2	-0.033	.
O=C(/C(C=Nc1cc2c(oc1=O)CCCC2=O)=C(\O)c1ccccc1)c1ccccc1	0	4	1.4	.
N#C/C(=C\c1cc([N+](=O)[O-])ccc1Cl)C(N)=O	-1	3	-0.62	.
Cc1cc(C)n2nc(SCc3nnc(-c4ccccc4Br)o3)nc2n1	1	2	-0.034	.
COc1cccc(CNc2cc(CSc3ccc(Cl)cc3)nc(C)n2)c1	.	1	-1.1	.
SMILES	bCat nuc transl	MT stabilizer	ROMK mod	ROMK hit retest
OCCNNC(=S)NC1CC2C=CC1C2 (configuration not stated)	2	.	.	.
CCOC(=O)NC(Nc1ccc(C)cn1)(C(F)(F)F)C(F)(F)F	-6	4	0.045	.
O=P(COc1ccccc1)(c1ccccc1)c1ccccc1	2	2	.	.
O=C1/C(=C\Nc2ccc(Cl)cc2)CCN1c1ncccn1	-1	1	.	.
O=C(Cn1cnc2sc(-c3ccccc3)cc2c1=O)NCCc1ccccc1	.	2	-0.18	.
CNC(=O)C1CC(=O)N(CCCc2ccccc2)C(=Nc2ccccc2)S1 (configuration not stated)	.	1	-0.51	.
N#C/C(=C\c1cccc([N+](=O)[O-])c1)c1ccccn1	0	5	-3.6*	0.046*
CCCCn1c(=N)n(CC(O)COc2ccccc2)c2ccccc21 (configuration not stated)	-4	5	-3.7*	?
O=C(O)CCC(=O)N(Cc1ccco1)C1CC(=O)N(c2ccccc2)C1=O (configuration not stated)	1	.	-0.44	.
Cc1cc(NC(=O)CSc2nc3ccccc3c(=O)n2C2CCCC2)no1	.	15	2.9*	?
Cc1ccccc1-c1nnc(NC(=O)CSc2nc3ccccc3s2)s1	2	3	0.26	.
CCCNC(=O)c1nnsc1S(=O)c1ccc(Cl)cc1 (configuration not stated)	-3	6	-6.4*	0.055*
CCOc1cc(N2CCOCC2)c(OCC)cc1NC(=O)c1cc(-c2ccco2)nc2ccccc12	0	4	.	0.066*

From PubChem BioAssay
